HUVEC prolif 384: human endothelial cell proliferation inhibition; HUVEC proliferation, CellTiter-Glo luminescence, 72 h; stronger effect = lower value; viability, % at 10 µM (by protocol); 86,000 compounds, 1.1% hits; AID 648;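 active means viability at or below 30%; inactive means viability above 30%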
H69AR growth 86K: growth inhibitors of human H69AR lung tumor cells; H69AR lung tumor viability, ATP luminescence, 72 h; stronger effect = lower value; viability, % at 10 µM; 85,000 compounds, 6% hits;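 active means viability at or below 40%; inactive means viability above 40%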;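 further: multidrug resistant small cell line overexpressing MRP-1 efflux transporter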
bCat KO growth: beta-catenin-lacking colon tumor cell growth suppression | HCT116 beta-catenin knockout viability, CellTiter-Glo, 60 h; stronger effect = lower value | viability, % at 10 µM | 140,000 compounds, 1.5% hits;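 active means viability at or under a set limit, the compound median less 4 SD, cut at about 6% in these data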
Lung fibro prol: blocks proliferation of human lung fibroblasts; LL 47 human lung fibroblast viability, ATP luminescence; stronger effect = lower value; viability, % at 10 µM; 85,000 compounds, 1.1% hits;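 active means viability at or below 50% in the single dose screen; inactive means viability above 50%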;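 further: compound exposure lasted 72 h before the ATP readout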
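Test system: LL 47 human lung fibroblasts; Quantity: 1,150 cells/well; Buffer or medium: IMEM plus 15% FBS; Dosing: tenfold compound dosing solution, DMSO at 0.1%; Timing: overnight cell rest, 72 h compound treatment at 37 °C; Detection: ATP-based CellTiter-Glo luminescent readout; Read-out basis: viability percentage against median untreated-cell control; Controls: cell-only wells, no compound.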
PTEN del growth: PTEN-deleted cell growth suppression. AID 827. viability, % at 10 µM. HCT116 PTEN-null viability, CellTiter-Glo, 60 h; stronger effect = lower value. 140,000 compounds, 1.2% hits;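 active means viability at or below a set limit, 4 SD under the median of all tested compounds, cut at about 3.7% in these data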;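 further: PTEN knockout HCT116 line with beta catenin targeted HCT116 as companion control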
Hits are given with their value. Only a selection was taken, and hits are over-represented in it overall.

What do the screens show for `CCOC(=O)Nc1ccc2c(c1)Nc1ccccc1S2`?
HUVEC prolif 384: inactive; H69AR growth 86K: inactive; bCat KO growth: inactive; Lung fibro prol: inactive; PTEN del growth: inactive

Results for COCCCNc1c2c3c(cccc3[nH]c1=O)C(=O)c1ccccc1-2 ?
HUVEC prolif 384: inactive; H69AR growth 86K: 18.3; bCat KO growth: inactive; Lung fibro prol: inactive; PTEN del growth: inactive

Results for Cc1cccc(NC(=O)C2(c3cccs3)CCOCC2)n1 ?
bCat KO growth: inactive; PTEN del growth: inactive

How did CCc1ccc(NC(=S)NC(=O)CC(C)C)cc1 do in these assays?
bCat KO growth: inactive; PTEN del growth: inactive

What do the screens show for `CCOC(=O)c1[nH]c(C)c(C(=O)Nc2ccc(C)cc2C)c1C`?
HUVEC prolif 384: inactive; H69AR growth 86K: 38; bCat KO growth: inactive; Lung fibro prol: inactive; PTEN del growth: inactive

How did CCCCc1ccc(Nc2nc(CCC)cc(=O)[nH]2)cc1 do in these assays?
HUVEC prolif 384: 2.5; H69AR growth 86K: inactive; bCat KO growth: inactive; Lung fibro prol: inactive; PTEN del growth: inactive

Results for COc1cc2[nH]c(=O)n(CCC(=O)N3CCN(c4cccc(C)c4C)CC3)c(=O)c2cc1OC ?
HUVEC prolif 384: inactive; H69AR growth 86K: 2.4; bCat KO growth: inactive; Lung fibro prol: inactive; PTEN del growth: inactive

How did O=C(N/C=N/OCc1ccc(Cl)cc1Cl)NOCc1c(Cl)cccc1Cl do in these assays?
HUVEC prolif 384: inactive; H69AR growth 86K: 11.2; bCat KO growth: inactive; Lung fibro prol: inactive; PTEN del growth: inactive

How did O=C(Nc1ccccc1)N(CCc1ccncc1)C1CCCCC1 do in these assays?
HUVEC prolif 384: inactive; H69AR growth 86K: inactive; Lung fibro prol: inactive

Results for NNc1nc(-c2ccccc2Cl)nc2sc3c(c12)CCCC3 ?
bCat KO growth: inactive; PTEN del growth: inactive

Results for CCN1C/C(=C\c2cccc([N+](=O)[O-])c2)C(=O)/C(=C/c2cccc([N+](=O)[O-])c2)C1 ?
bCat KO growth: 1.6; PTEN del growth: 1.4

Results for CC(c1ccccc1)N(NC(=O)C(O)(c1ccccc1)c1ccccc1)C(=O)c1ccccc1 (stereo unspecified) ?
bCat KO growth: inactive; PTEN del growth: 1.7

Results for O=C(COc1ccc(/C=N/NC(=O)c2cc3ccccc3o2)cc1Cl)Nc1ccccc1 ?
bCat KO growth: 2.8; PTEN del growth: 1.5

What do the screens show for `CC(=O)Nc1ccc(S(=O)(=O)NC2=C(N3CCN(c4ccc(F)cc4)CC3)C(=O)c3ccccc3C2=O)cc1`?
HUVEC prolif 384: 4.8; H69AR growth 86K: inactive; bCat KO growth: 2.0; Lung fibro prol: inactive; PTEN del growth: 2.1

How did COC(=O)c1cc(NC(=O)c2cccc(C(F)(F)F)c2)c(=O)oc1C/C=N/OCc1cccc(Cl)c1Cl do in these assays?
HUVEC prolif 384: inactive; H69AR growth 86K: 13; bCat KO growth: inactive; Lung fibro prol: inactive; PTEN del growth: inactive

How did CCOc1ccc2nc(NC(=O)Nc3cccs3)sc2c1 do in these assays?
HUVEC prolif 384: inactive; H69AR growth 86K: 35; bCat KO growth: inactive; Lung fibro prol: inactive; PTEN del growth: inactive

How did COc1ccc(C(c2c[nH]c3ccccc23)c2c[nH]c3ccccc23)cc1O do in these assays?
HUVEC prolif 384: inactive; H69AR growth 86K: 7.2; bCat KO growth: inactive; Lung fibro prol: inactive; PTEN del growth: inactive

How did COc1ccc(-c2nc(-c3ccccc3)nc(Cl)c2C#N)cc1 do in these assays?
bCat KO growth: inactive; PTEN del growth: inactive

How did Cc1ccc(NC(=O)N2CCCN(Cc3ccc(F)cc3)C2)cc1C do in these assays?
HUVEC prolif 384: inactive; H69AR growth 86K: 28.1; bCat KO growth: inactive; PTEN del growth: inactive

What do the screens show for `COc1ccc(-c2cn3c(C)c(C(=O)Nc4ccncc4)sc3n2)cc1`?
HUVEC prolif 384: inactive; H69AR growth 86K: inactive; bCat KO growth: inactive; Lung fibro prol: inactive; PTEN del growth: inactive

What do the screens show for `Cc1ccc(-c2nn(-c3ccccc3)cc2/C=N/NC(=O)CSc2nnc(C)n2-c2ccccc2)cc1`?
bCat KO growth: 3.6; PTEN del growth: 3.4

How did CN1Cc2cccc3c2C(Cc2ccccc2S3)C1 (stereo unspecified) do in these assays?
bCat KO growth: inactive; PTEN del growth: inactive

What do the screens show for `O=C(O)c1cc(-c2ccc3c(c2)OCO3)nc2ccccc12`?
HUVEC prolif 384: inactive; H69AR growth 86K: inactive; bCat KO growth: inactive; Lung fibro prol: inactive; PTEN del growth: inactive

Results for Cc1ccc(C2=Nc3ccccc3N(C(=O)c3ccccc3)C(C)C2)cc1 (stereo unspecified) ?
bCat KO growth: inactive; PTEN del growth: inactive

What do the screens show for `Cc1ccc(C)c(NC(=S)NC(NC(=O)OCc2ccccc2)C(Cl)(Cl)Cl)c1` (stereo unspecified)?
bCat KO growth: inactive; PTEN del growth: inactive

What do the screens show for `O=C(CN1C(=O)c2ccccc2C1=O)c1ccccc1`?
HUVEC prolif 384: inactive; H69AR growth 86K: inactive; bCat KO growth: inactive; Lung fibro prol: inactive; PTEN del growth: inactive

Results for COC(=O)c1ccc(SCC(=O)NC2CCCCC2)c([N+](=O)[O-])c1 ?
bCat KO growth: inactive; PTEN del growth: inactive

How did O=C(COC(=O)CC1CCCC1)Nc1cc2c(cc1Cl)C(=O)c1ccccc1C2=O do in these assays?
HUVEC prolif 384: inactive; H69AR growth 86K: 19.4; bCat KO growth: inactive; Lung fibro prol: inactive; PTEN del growth: inactive

Results for COC(=O)/C=c1\sc2ncnn2c1=O ?
HUVEC prolif 384: inactive; H69AR growth 86K: 7.9; bCat KO growth: inactive; Lung fibro prol: inactive; PTEN del growth: inactive

Results for CCOc1ccc(NC(=O)CC(c2ccccc2)c2ccc(F)cc2)cc1 (stereo unspecified) ?
bCat KO growth: inactive; PTEN del growth: inactive

Results for COc1ccc(/C=C/C(=O)c2ccccc2O)cc1 ?
bCat KO growth: inactive; PTEN del growth: inactive

Results for COc1ccc(-c2ncncc2-c2csc(C)n2)c(O)c1OC ?
HUVEC prolif 384: inactive; H69AR growth 86K: inactive; bCat KO growth: inactive; Lung fibro prol: inactive; PTEN del growth: inactive

What do the screens show for `CCOc1ccc(/C(O)=C/C(=O)C(=O)Nc2ccc(S(=O)(=O)NC(C)=O)cc2)cc1`?
bCat KO growth: inactive; PTEN del growth: inactive

Results for CCCCC(=O)c1c(O)c2ccccc2oc1=O ?
bCat KO growth: inactive; PTEN del growth: inactive

Results for COc1cc2[nH]c(=O)n(CCCCCC(=O)N3CCN(c4ccccc4)CC3)c(=O)c2cc1OC ?
HUVEC prolif 384: inactive; H69AR growth 86K: inactive; bCat KO growth: inactive; Lung fibro prol: inactive; PTEN del growth: inactive

What do the screens show for `CCOc1c(Br)cc(C2NS(=O)(=O)N=C3CCCCCN32)cc1OC` (stereo unspecified)?
HUVEC prolif 384: inactive; H69AR growth 86K: 34; bCat KO growth: inactive; Lung fibro prol: inactive; PTEN del growth: inactive

How did COC(=O)c1[nH]c2c(c1C)C(=O)CC(c1ccccc1)C2 (stereo unspecified) do in these assays?
HUVEC prolif 384: inactive; H69AR growth 86K: 19; bCat KO growth: inactive; Lung fibro prol: inactive; PTEN del growth: inactive

How did Cc1ccccc1-n1ncc2c([N+](=O)[O-])cc([N+](=O)[O-])cc21 do in these assays?
HUVEC prolif 384: 6.3; H69AR growth 86K: 25; bCat KO growth: inactive; Lung fibro prol: inactive; PTEN del growth: inactive

How did O=C(NC1CCCCC1)C(c1cccnc1)N(C(=O)CCl)c1ccccc1Cl (stereo unspecified) do in these assays?
bCat KO growth: inactive; PTEN del growth: inactive

What do the screens show for `Cc1ccc2nc(NC(=O)/C=C/c3ccc4c(c3)OCO4)sc2c1`?
bCat KO growth: inactive; PTEN del growth: 1.2
